What was measured:
RAW264.7 [1] = experiment: Inhibition of LPS-induced TNFalpha production in mouse RAW264.7 cells preincubated for 2 hrs followed by LPS stimulation and measured after 20 hrs by ELISA; type: functional, cell-based
[2] = target: T1, Prostaglandin G/H synthase 2 (Homo sapiens) (UniProt P35354); experiment: Potency index, ratio of diclofenac sodium IC50 to test compound IC50 for human recombinant COX-2 using arachidonic acid as substrate preincubated with enzyme for 5 mins followed by substrate addition by colorimetric analysis
T1 sequence (whole entry): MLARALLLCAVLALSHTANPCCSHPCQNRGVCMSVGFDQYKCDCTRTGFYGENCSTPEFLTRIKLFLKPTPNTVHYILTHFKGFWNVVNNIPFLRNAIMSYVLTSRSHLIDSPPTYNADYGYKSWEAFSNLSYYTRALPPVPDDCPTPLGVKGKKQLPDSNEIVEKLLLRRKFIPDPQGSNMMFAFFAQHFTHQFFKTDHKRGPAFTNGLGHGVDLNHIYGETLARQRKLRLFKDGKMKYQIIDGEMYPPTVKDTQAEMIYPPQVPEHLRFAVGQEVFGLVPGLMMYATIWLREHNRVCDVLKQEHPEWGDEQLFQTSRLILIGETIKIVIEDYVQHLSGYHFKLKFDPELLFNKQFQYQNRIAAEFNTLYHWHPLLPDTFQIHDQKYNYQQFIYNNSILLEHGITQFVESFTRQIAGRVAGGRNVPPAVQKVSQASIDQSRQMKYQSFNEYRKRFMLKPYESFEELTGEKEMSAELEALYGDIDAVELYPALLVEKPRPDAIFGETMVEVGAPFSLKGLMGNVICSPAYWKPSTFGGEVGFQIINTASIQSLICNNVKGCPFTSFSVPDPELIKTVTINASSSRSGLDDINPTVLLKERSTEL

[3] = target: T2, Prostaglandin G/H synthase 1 (Ovis aries, UniProt P05979); experiment: Inhibition of ovine COX-1 using arachidonic acid as substrate preincubated with enzyme for 5 mins followed by substrate addition by colorimetric analysis
T2 sequence (P05979 whole entry): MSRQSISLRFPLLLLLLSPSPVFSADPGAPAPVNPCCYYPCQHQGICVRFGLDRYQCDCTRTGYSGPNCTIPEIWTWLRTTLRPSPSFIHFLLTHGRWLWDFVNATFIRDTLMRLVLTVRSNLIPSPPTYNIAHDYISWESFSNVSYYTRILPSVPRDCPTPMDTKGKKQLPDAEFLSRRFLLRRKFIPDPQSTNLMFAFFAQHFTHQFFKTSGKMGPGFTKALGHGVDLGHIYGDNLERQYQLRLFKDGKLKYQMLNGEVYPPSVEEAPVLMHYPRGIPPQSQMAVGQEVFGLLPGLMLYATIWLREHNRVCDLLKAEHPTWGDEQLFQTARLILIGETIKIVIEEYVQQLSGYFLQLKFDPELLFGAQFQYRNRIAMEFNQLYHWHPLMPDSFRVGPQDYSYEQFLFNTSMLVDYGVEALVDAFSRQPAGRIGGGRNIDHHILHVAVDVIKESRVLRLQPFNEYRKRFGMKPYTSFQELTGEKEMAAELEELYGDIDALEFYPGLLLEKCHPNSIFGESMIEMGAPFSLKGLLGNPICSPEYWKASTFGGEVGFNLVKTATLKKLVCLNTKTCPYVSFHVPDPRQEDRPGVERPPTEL

RAW264.7 [4] = experiment: Cytotoxicity against mouse RAW264.7 cells assessed as reduction in cell viability by MTS assay; type: cell-based
Outline: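 RAW 264.7 macrophage viability at the tested concentrations measured by MTS assay.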

RAW264.7 [5] = experiment: Inhibition of LPS-induced 15(S)-HETE production in mouse RAW264.7 cells preincubated for 2 hrs followed by LPS stimulation and measured after 20 hrs by ELISA; type: functional, cell-based
RAW264.7 [6] = experiment: Potency index, ratio of celecoxib IC50 to test compound IC50 for inhibition of LPS-induced IL-6 production in mouse RAW264.7 cells preincubated for 2 hrs followed by LPS stimulation and measured after 20 hrs by ELISA; type: functional; details: time 22 hrs
RAW264.7 [7] = experiment: Potency index, ratio of diclofenac sodium IC50 to test compound IC50 for inhibition of LPS-induced IL-6 production in mouse RAW264.7 cells preincubated for 2 hrs followed by LPS stimulation and measured after 20 hrs by ELISA; type: functional; details: time 22 hrs
RAW264.7 [8] = experiment: Potency index, ratio of celecoxib IC50 to test compound IC50 for inhibition of LPS-induced TNFalpha production in mouse RAW264.7 cells preincubated for 2 hrs followed by LPS stimulation and measured after 20 hrs by ELISA; type: functional; details: time 22 hrs
RAW264.7 [9] = experiment: Inhibition of LPS-induced IL-6 production in mouse RAW264.7 cells preincubated for 2 hrs followed by LPS stimulation and measured after 20 hrs by ELISA; type: functional, cell-based
[10] = Inhibition of soybean 15-LOX using arachidonic acid or linolenic acid as substrate in presence of hydrogen peroxide incubated for 5 mins by colorimetric analysis; parameters: species or system Glycine max
RAW264.7 [11] = experiment: Inhibition of LPS-induced NO production in mouse RAW264.7 cells preincubated for 2 hrs followed by LPS stimulation and measured after 20 hrs by DAF-FM based fluorescence analysis; type: functional, cell-based
[12] = Selectivity index, ratio of IC50 for ovine COX-1 to IC50 for human recombinant COX-2
Outline: (§1)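 Enzyme kit assay with ovine COX-1 and human recombinant COX-2. IC50 determined from three replicates. Selectivity index taken as IC50(COX-1)/IC50(COX-2).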

RAW264.7 [13] = experiment: Potency index, ratio of diclofenac sodium IC50 to test compound IC50 for inhibition of LPS-induced TNFalpha production in mouse RAW264.7 cells preincubated for 2 hrs followed by LPS stimulation and measured after 20 hrs by ELISA; type: functional; details: time 22 hrs
[14] = target: T3, Prostaglandin G/H synthase 2 (Homo sapiens, UniProt P35354); experiment: Inhibition of human recombinant COX-2 using arachidonic acid as substrate preincubated with enzyme for 5 mins followed by substrate addition by colorimetric analysis
T3 sequence (P35354 whole entry): T1 sequence (whole entry)

RAW264.7 [15] = experiment: Potency index, ratio of diclofenac sodium IC50 to test compound IC50 for inhibition of LPS-induced NO production in mouse RAW264.7 cells preincubated for 2 hrs followed by LPS stimulation and measured after 20 hrs by DAF-FM based fluorescence analysis; type: functional; details: time 22 hrs
RAW264.7 [16] = experiment: Potency index, ratio of celecoxib IC50 to test compound IC50 for inhibition of LPS-induced NO production in mouse RAW264.7 cells preincubated for 2 hrs followed by LPS stimulation and measured after 20 hrs by DAF-FM based fluorescence analysis; type: functional; details: time 22 hrs
RAW264.7 [17] = experiment: Antioxidant activity in mouse RAW264.7 cells assessed as inhibition of LPS-induced intracellular ROS production preincubated for 2 hrs followed by LPS stimulation and measured after 20 hrs by DCFH-DA staining based fluorescence analysis; type: functional, cell-based
RAW264.7 [18] = experiment: Potency index, ratio of celecoxib IC50 to test compound IC50 for antioxidant activity in mouse RAW264.7 cells assessed as inhibition of LPS-induced intracellular ROS production preincubated for 2 hrs followed by LPS stimulation and measured after 20 hrs by DCFH-DA staining based fluorescence analysis; type: functional; details: time 22 hrs
RAW264.7 [19] = experiment: Potency index, ratio of celecoxib IC50 to test compound IC50 for inhibition of LPS-induced 15(S)-HETE production in mouse RAW264.7 cells preincubated for 2 hrs followed by LPS stimulation and measured after 20 hrs by ELISA; type: functional; details: time 22 hrs
RAW264.7 [20] = experiment: Cytotoxicity against mouse RAW264.7 cells assessed as reduction in cell viability at 50 uM by MTS assay; type: cell-based; details: raw264.7, 50 µM
[21] = target: T3, Prostaglandin G/H synthase 2; experiment: Inhibition of human recombinant COX-2; outline: as §1
[22] = Inhibition of soybean 15-LOX; parameters: species or system Glycine max
Outline: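 Soybean 15-LOX run with a lipoxygenase inhibitor screening kit according to the manufacturer's instructions. IC50 values reported.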

[23] = target: T2, Prostaglandin G/H synthase 1; experiment: Inhibition of ovine COX-1; outline: as §1
[24] = target: COX-1 (Prostaglandin G/H synthase 1) (Homo sapiens, UniProt P23219); experiment: Inhibition of COX-1 in human whole blood assessed as reduction in thromboxane B2 production at 10 uM measured after 1 hr by EIA; type: tissue-based
[25] = target: T1, Prostaglandin G/H synthase 2 (Homo sapiens); experiment: Inhibition of COX-2 in human whole blood assessed as reduction in PGE2 production at 10 uM measured after 24 hrs by EIA; type: tissue-based
[26] = Inhibition of soybean 15-LOX using linolenic acid as substrate by spectrophotometric analysis; parameters: species or system Glycine max
[27] = target: T2, Prostaglandin G/H synthase 1; experiment: Inhibition of ovine COX-1 by colorimetric analysis

Chain of COX-1 (Prostaglandin G/H synthase 1) (P23219 whole entry): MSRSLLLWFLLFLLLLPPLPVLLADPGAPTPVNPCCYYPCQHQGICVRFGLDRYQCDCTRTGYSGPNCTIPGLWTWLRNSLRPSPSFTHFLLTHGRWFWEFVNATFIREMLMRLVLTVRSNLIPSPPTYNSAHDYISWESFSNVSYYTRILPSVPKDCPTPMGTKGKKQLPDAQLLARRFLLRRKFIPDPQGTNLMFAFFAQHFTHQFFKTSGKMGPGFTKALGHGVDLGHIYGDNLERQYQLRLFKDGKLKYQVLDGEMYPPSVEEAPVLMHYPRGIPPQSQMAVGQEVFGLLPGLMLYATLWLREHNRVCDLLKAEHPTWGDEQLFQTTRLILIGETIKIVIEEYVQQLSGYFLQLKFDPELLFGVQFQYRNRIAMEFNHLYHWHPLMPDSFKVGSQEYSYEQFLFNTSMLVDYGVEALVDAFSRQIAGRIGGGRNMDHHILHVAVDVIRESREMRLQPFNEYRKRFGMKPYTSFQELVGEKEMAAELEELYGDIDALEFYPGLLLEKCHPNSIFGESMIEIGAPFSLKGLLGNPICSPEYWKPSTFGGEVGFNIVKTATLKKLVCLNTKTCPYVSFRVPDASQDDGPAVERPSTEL

| Compound | IC50 (RAW264.7 [1]) [µM] | Ratio IC50 [2] | IC50 [3] [µM] | IC50 (RAW264.7 [5]) [µM] | IC50 (RAW264.7 [9]) [µM] | IC50 [10] [nM] | IC50 (RAW264.7 [11]) [µM] | Ratio IC50 [12] | IC50 [14] [nM] | IC50 (RAW264.7 [17]) [µM] | Activity (RAW264.7 [4]) | Ratio IC50 (RAW264.7 [6]) | Ratio IC50 (RAW264.7 [7]) | also measured |
| --- | --- | --- | --- | --- | --- | --- | --- | --- | --- | --- | --- | --- | --- | --- |
| COc1cc(Cc2n[nH]c(=S)n(/N=C/c3cc4cccc(C)c4nc3Cl)c2=O)cc(OC)c1OC | 0.4 | 5.3 | 8.3 | 1.46 | 3.99 | 1860 | 25.8 | 51.9 | 160 |  | Non-Toxic | 2.8 | 3.2 | Ratio IC50 (RAW264.7 [8]): 25; Ratio IC50 (RAW264.7 [13]): 25 |
| COc1cc(Cc2n[nH]c(=S)n(/N=C/c3cc4cc(C)ccc4nc3O)c2=O)cc(OC)c1OC |  | 12.9 | 11.5 | 8.86 |  | 2060 | 6.34 | 177 | 65 | 6.67 | Non-Toxic |  |  | Ratio IC50 (RAW264.7 [15]): 6; Ratio IC50 (RAW264.7 [16]): 3 |
| O=c1c(Cc2ccccc2)n[nH]c(=S)n1/N=C/c1cc2cc(OCc3ccccc3)ccc2nc1O | 19.2 | 17.9 | 12.5 | 0.17 | 7.7 | 1810 |  | 266 | 47 | 1.02 | Non-Toxic | 1.5 | 1.7 | Ratio IC50 (RAW264.7 [18]): 11; Ratio IC50 (RAW264.7 [19]): 43 |
| COc1ccc2cc(/C=N/n3c(=S)[nH]nc(Cc4ccccc4)c3=O)c(O)nc2c1 | 8.41 | 11.5 | 10.2 | 3.6 | 7.36 | 2320 | 16.1 | 140 | 73 | 3.78 | Non-Toxic | 1.5 |  | Activity (RAW264.7 [20]): Toxic |
| COc1ccc(/C=C\C(=O)c2cc(-n3cc(CN4C(=O)C(=O)c5ccccc54)nn3)ccc2O)cc1 |  |  |  |  |  |  |  |  |  |  |  |  |  | IC50 [21]: 37 nM; IC50 [22]: 1.95 µM; IC50 [23]: 13.3 µM |
| COc1cc(Cc2n[nH]c(=S)n(/N=C/c3cc4ccc(OCc5ccccc5)cc4nc3Cl)c2=O)cc(OC)c1OC | 16 | 7 | 7.7 | 2.03 | 6.11 | 3390 | 6.76 | 64.2 | 120 | 4.36 | Non-Toxic | 1.8 | 2.1 | Ratio IC50 (RAW264.7 [15]): 6; Ratio IC50 (RAW264.7 [16]): 3; Activity (RAW264.7 [20]): Toxic |
| COc1ccc2nc(O)c(/C=N/n3c(=S)[nH]nc(Cc4ccccc4)c3=O)cc2c1 | > 50 | 12.4 | 10.5 | 3.91 | 5.98 | 1970 | 6.93 | 154 | 68 | 3.95 | Non-Toxic | 1.9 | 2.2 | Ratio IC50 (RAW264.7 [15]): 6; Ratio IC50 (RAW264.7 [16]): 3 |
| COc1ccc(C2=C(c3ccc(OC)cc3)NNC(N/N=C/c3ccc(F)cc3)=N2)cc1 |  |  |  |  |  |  |  |  |  |  |  |  |  | inhibition at 1 h, 10 µM [24]: 69%; inhibition [25]: 72%; IC50 [26]: 124 µM |
| COc1ccc2cc(/C=N/n3c(=S)[nH]nc(Cc4cc(OC)c(OC)c(OC)c4)c3=O)c(O)nc2c1 | 2.61 | 8.7 | 9.7 | 18.6 | 5.54 | 2180 | > 50 |  | 97 | 4.52 | Non-Toxic | 2 | 2.3 |  |
| O=C1N/C(=N\c2nnc(-c3ccc(O)cc3)s2)S/C1=C\c1ccccc1 |  |  |  |  |  |  |  |  |  |  |  |  |  | IC50 [21]: 85 nM; IC50 [22]: 5.74 µM; IC50 [23]: 4.66 µM |
| COc1ccc(/C=C2\N=C(c3cccnc3)N(c3ccccc3)NC2=O)cc1 |  |  |  |  |  |  |  |  |  |  |  |  |  | IC50 [27]: 100 nM |
